Only some compounds are listed: those with a hit (about 3% of all), similar ones and a draw of the others.
Granule exo inh = LAMP-1 surface exposure blockers, TALL-104 cells – cell-based, flow cytometry, MLPCN library, primary screen; 360,000 tested, 0.66% active; TALL-104 LAMP-1 surface exposure; cells stimulated with thapsigargin and PMA; inhibition, % at 10 µM;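 active means inhibition above about 55%, limit read from the data; inconclusive means no clear call, values can overlap the other calls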
HNF4A DNA FP = change in binding of human HNF4A to DNA, primary screen, biochemical, fluorescence polarization, FITC-DNA | 1 h | activity change, % at 10 µM | Hepatocyte nuclear factor 4-alpha (Homo sapiens), P41235 | 360,000 tested, 0.3% active | AID 1224865, 2016; in the data active means activity change above about 30%, passing the limit was not always enough
Target sequence (P41235 whole entry, looked up): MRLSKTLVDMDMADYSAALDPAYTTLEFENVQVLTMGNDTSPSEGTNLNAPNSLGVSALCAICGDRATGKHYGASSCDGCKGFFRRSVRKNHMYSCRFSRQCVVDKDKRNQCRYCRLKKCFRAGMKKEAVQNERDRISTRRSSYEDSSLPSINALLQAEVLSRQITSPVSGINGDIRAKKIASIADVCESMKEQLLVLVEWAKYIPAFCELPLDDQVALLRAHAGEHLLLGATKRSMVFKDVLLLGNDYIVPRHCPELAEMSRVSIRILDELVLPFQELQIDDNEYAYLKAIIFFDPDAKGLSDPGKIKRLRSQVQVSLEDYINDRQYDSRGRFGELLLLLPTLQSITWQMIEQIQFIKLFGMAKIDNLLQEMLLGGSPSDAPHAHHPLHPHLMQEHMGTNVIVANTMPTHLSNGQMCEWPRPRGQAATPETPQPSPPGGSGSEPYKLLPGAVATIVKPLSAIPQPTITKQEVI
DSG3 Ab inh = inhibitors of pemphigus antibody binding to DSG3, primary screen, biochemical, bead-based, flow cytometry, scFv-GFP. Desmoglein-3 (Homo sapiens), P32926. DSG3-coupled beads, scFv-anti-DSG3-GFP binding; stronger effect = lower value. binding (percent of control), % at 10 µM. AID 588358, 2011. 310,000 tested, 0.48% active;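 active means binding more than 3 SD below its plate's average and above zero; inconclusive means below that plate limit but binding exactly zero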;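 further: hits lower antibody fragment binding to DSG3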
SENP1 inh = human SENP1 catalytic domain inhibitors, primary screen, biochemical, FRET, uHTS; inhibition, % at 10 µM; Sentrin-specific protease 1 (Homo sapiens), Q9P0U3; AID 624204, 2012; 360,000 tested, 0.21% active; recombinant SENP1 catalytic domain, CyPet-SUMO1-YPet FRET cleavage;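 active means inhibition at least 30% at 10 µM, raw YFP signal under a set limit, fluorescence ratio 0.5 to 1.5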;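 further: 0% = enzyme with DMSO and 100% = no enzyme wells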
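Test system: recombinant human SENP1 catalytic domain, His6-tagged / Medium: pH 8 Tris buffer with EDTA, NaCl, BME, BSA, NP40, catalase / Also added: SUMO1 FRET substrate flanked by Cypet and Ypet, 25 nM / Times: 50 min reaction at room temperature / Signal: FRET, CFP and YFP emission / Control set: no-enzyme low control and enzyme-plus-DMSO high control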
H9c2 protect = cardioprotection against H2O2-induced cell death, primary screen, uHTS, H9c2 cells, ATPLite luminescence; H9c2 cardiomyocytes, H2O2 injury protection, 2 h; 360,000 tested, 0.63% active; protection from H2O2 cell death, % at 20 µM; AID 588492, 2011;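 active means compounds giving at least 50% protection of heart cells from peroxide-induced death in the single-dose screen, raw or plate-pattern-corrected value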;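 further: 0% = DMSO wells with peroxide and 100% = DMSO wells without peroxide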
Myeloid diff MLP = induction of myeloid progenitor differentiation, primary screen, cell-based, flow cytometry, MLPCN library; ER-HoxA9 myeloid progenitors, lysozyme-GFP differentiation; calls only at 10 µM; 360,000 tested, 1% active; AID 624256, 2012;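 active means normalized GFP-positive differentiation at or above the plate's own cutoff, the solvent-only control mean plus 3 SD; inconclusive means no clear call, values can overlap the other calls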;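 further: cells exposed to compound for four days before flow analysis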
HNF4a DNA conf = change in HNF4A binding to DNA, retest, confirmation, biochemical, fluorescence polarization, FITC-DNA | shares compounds with HNF4A DNA FP | AID 1224897, 2016 | 210 tested, 99% active | activity change, % at 12.5 µM | 1 h; call rule not given here
The depositor's hits bear a star; i = inactive; ? = inconclusive; nt = not tested or not shown; + = active, no number.

SMILES	Granule exo inh	HNF4A DNA FP	DSG3 Ab inh	SENP1 inh	H9c2 protect	Myeloid diff MLP	HNF4a DNA conf
CCOc1ccc(/C=N/NC(=O)c2ccccc2C)cc1CN1CC2CC(C1)c1cccc(=O)n1C2 (centres undefined)	-7.3	-2.3	102.5	-0.2	15.1	i	nt
CCN1C(=O)/C(=C/c2cccs2)S/C1=N\S(=O)(=O)c1ccc(C)cc1	-0.7	0.6	85.5	-2.5	-0.6	i	nt
N=c1c(C(=O)NC2CCCCC2)cc2c(=O)n3ccccc3nc2n1CCc1ccccc1	-7.1	-1.4	101.0	-24.0	9.0	i	nt
Cc1cccc(NC(=O)c2cc3c(=O)n4ccccc4nc3s2)c1	-6.0	44.9*	92.3	-23.6	1.8	i	55.0*
Cc1n[nH]c(=S)n1/N=C/c1c(O)ccc2ccccc12	-2.1	2.1	116.7	-127.1	7.4	i	nt
O=[N+]([O-])c1cccc(/C=C/c2ccc3cccc(O)c3n2)c1	-12.2	2.4	94.1	1.1	31.2	i	nt
CN1C[C@@H]2C[C@@H](C3=Cc4cc(Cl)ccc4OC3)N3CCC[C@@]23C1=O	-7.1	-3.5	110.6	-4.9	5.4	i	nt
Cn1cccc1/C=C1\SC(=S)N(CC(=O)O)C1=O	-3.5	79.9*	128.7	-42.6	2.1	i	116.8*
O=c1c2ccccc2c(/C=N/c2nnc(Cc3ccccc3)s2)c(O)n1-c1ccc(Cl)cn1	-7.4	86.4*	93.6	-23.9	-12.5	i	94.8*
C=CCNc1sc(C(=O)c2ccc(Br)s2)c(N)c1C#N	-1.5	54.9*	89.2	-20.8	-6.9	i	50.8*
Cc1ccc[n+](-c2nc3ccccc3nc2C(=C=[N-])C#N)c1	-1.6	59.7*	102.2	6.8	2.6	i	42.1*
C#CCOCCOCCOCCNc1nc(N2CCN(C(=O)CCCCCCCCCCNC(=O)Cn3cc(CCCCCN)nn3)CC2)nc(N2CCN(C(=O)CCCCCCCCCCNC(=O)[C@@H](CCC(=O)O)n3cc(CCCCCN)nn3)CC2)n1	-4.0	5.0	106.5	-1.2	0.0	i	nt
O=C1CC(=O)N(C2CCCCC2)C(=O)N1c1ccccc1S(=O)(=O)Oc1ccccc1	3.6	64.9*	nt	-20.1	-5.9	+	40.7*
C#CCOCCOCCOCCNc1nc(N2CCN(C(=O)[C@H](CCCCN)n3cc(CN)nn3)CC2)nc(N2CCN(C(=O)[C@H](CCCCN)n3cc([C@@H](N)[C@H](C)CC)nn3)CC2)n1	-2.3	96.0*	110.8	-0.6	6.3	i	98.9*
Cc1cc(C(=O)O)ccc1N=Cc1c(O)ccc2ccccc12	26.7	46.4*	113.9	-40.7	6.6	i	69.8*
COc1ccc(Nc2ccnc3ccccc23)cc1	2.5	-0.8	104.0	2.5	-18.9	i	nt
CC(C)=CCCC(C)c1cc(C(=O)NCCc2ccc(O)cc2)c(N)s1 (centres undefined)	5.0	51.9*	nt	1.6	nt	i	39.3*
CCOC(=O)C1=C(C)NC(=O)NC1c1ccc(N2CCC(c3ccccc3)=N2)cc1 (centres undefined)	-3.1	54.9*	113.9	-23.7	-4.3	+	62.4*
CCOCCCn1c(=S)[nH]c2cc(C(=O)NCCc3ccccc3)ccc2c1=O	-2.0	-1.6	89.7	2.2	0.7	i	nt
C=CCn1c(SCc2nc3sc4c(c3c(=O)[nH]2)CCCC4)nc2ccccc2c1=O	-1.8	48.8*	124.3	4.7	-3.0	i	65.2*
Cc1nc(N2CCOCC2)c2c3c(sc2n1)CCC3	-1.1	5.0	102.5	1.4	-0.6	i	nt
CCOc1ccc(-n2c(C)c(C(=O)O)c3cc(OC)ccc32)cc1	-5.9	1.8	105.0	-0.7	-3.6	i	nt
N#CCc1nc2ccc(S(=O)(=O)N3CCOCC3)cc2s1	-6.6	51.8*	101.1	-32.8	1.4	+	54.5*
O=C(N/N=C\C=C\c1ccc(Br)cc1)c1ccc2c(c1)OCO2	6.5	49.7*	93.0	-0.3	0.8	i	61.9*
CCC(=O)Nc1nonc1-c1nc2ccccc2n1Cc1ccccc1	-7.8	1.8	111.1	-1.9	-15.6	i	nt
O=C(O)CCC(=O)N1CC=C(c2ccccc2)CC1	8.3	1.0	120.3	0.1	-4.0	nt	nt
